Assay results: ChEMBL document CHEMBL2176998, “Regulation of the Escherichia coli AtoSC two component system by synthetic biologically active 5;7;8-trimethyl-1;4-benzoxazine analogues” (Bioorg Med Chem, 2011)
The source made the active and inactive calls. No cut-off for these calls is given here.

Legend:
[1] = test system: Escherichia coli; assay: Induction of atoC transcription in Escherichia coli K-12 BW25113 at 1 mM by beta-galactosidase reporter assay; type: functional, organism-based
Procedure, shortened: (§1)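 BW25113 carrying pCPG6 (atoC-lacZ) grown at 37 °C with vigorous shaking in supplemented M9 minimal medium with ampicillin 100 µg/mL. Overnight cultures were diluted 1:15 into medium containing compound at 1 mM, or at 0, 0.25, 0.5, 1.0, 2.5 and 5 mM. Cells were grown to OD600 0.4–0.7, then harvested, washed twice in M9, and assayed for β-galactosidase. The pMLB1034 vector strain served as negative control. Two independent experiments, two clones each.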

[2] = test system: Escherichia coli; assay: Repression of atoDAEB transcription in Escherichia coli K-12 BW25113 at 1 mM by beta-galactosidase reporter assay; type: functional, organism-based
Procedure, shortened: (§2)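 BW25113 carrying pCPG5 (atoA-lacZ, atoDAEB promoter) grown at 37 °C in supplemented M9 minimal medium with 1 mM compound. Overnight cultures were diluted 1:15 and grown to OD600 0.4–0.7. Cells were washed twice in M9, then β-galactosidase activity was read. Plasmid pMLB1034 served as negative control.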

[3] = test system: Escherichia coli; assay: Induction of atoDAEB transcription in Escherichia coli K-12 BW25113 at 1 mM by beta-galactosidase reporter assay; type: functional, organism-based; procedure, shortened: as §2
[4] = Induction of purified His6-tagged cytosolic AtoS autophosphorylation preincubated at 1 mM for 15 mins before […] addition after 30 mins by autoradiography
Procedure, shortened: (§3)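 Purified His6-tagged cytoAtoS (7 µM) was preincubated 15 min at room temperature with compound at 1 mM final in 50 mM Tris-HCl pH 7.6, 10 mM MgCl2, 100 mM KCl, 1 mM DTT, 10 mM NaF. Reactions were stopped with SDS loading buffer, resolved on 12% SDS–PAGE and autoradiographed.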

[5] = test system: Escherichia coli; assay: Increase in AtoC protein level in Escherichia coli K-12 BW25113 grown to OD600 0.5 to 0.6 at 1 to 2.5 mM by immunoblot method; type: functional, organism-based
Procedure, shortened: (§4)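 BW25113 carrying pUC-Az (atoS, atoC) grown in supplemented M9 with compound at 1.0 or 2.5 mM, added at the start of growth. Cultures were harvested at OD600 0.5–0.6. Whole-cell extracts in SDS loading buffer (15 µL) were boiled and run on SDS–PAGE, then immunoblotted with affinity-purified rabbit polyclonal anti-AtoC or anti-AtoS. BW28878, lacking AtoS/AtoC, was the negative control.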

[6] = test system: Nucleic Acid; assay: Activation of atoC promoter in Escherichia coli K-12 BW25113 by beta-galactosidase reporter assay; type: nucleic-acid assay; procedure, shortened: as §1
[7] = test system: Escherichia coli; assay: Reduction in AtoS protein level in Escherichia coli K-12 BW25113 grown to OD600 0.5 to 0.6 at 2.5 mM by immunoblot method; type: functional, organism-based; procedure, shortened: as §4
[8] = Stimulation of recombinant purified His6-tagged cytosolic AtoS oligomers assessed as reduction in dimeric form at 1 mM using glutaraldehyde by SDS-PAGE analysis
Procedure, shortened: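 It was then cross-linked 30 min at 25 °C with 0.1% glutaraldehyde. The reaction was stopped with 2× SDS loading buffer and boiling, run on 8.5% SDS–PAGE and immunoblotted with anti-His (1:500).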

[9] = test system: Escherichia coli; assay: Effect on AtoS protein level in Escherichia coli K-12 BW25113 grown to OD600 0.5 to 0.6 at 1 mM by immunoblot method; type: functional, organism-based; procedure, shortened: as §4
[10] = test system: Nucleic Acid; assay: Activation of atoDAEB promoter activity in Escherichia coli K-12 BW25113 harboring plasmid containing atoA-lacz by beta-galactosidase reporter assay in presence of 2.5 mM acetoacetate
[11] = test system: Escherichia coli; assay: Induction of atoC transcription in Escherichia coli K-12 BW25113 by beta-galactosidase reporter assay; type: functional, organism-based; procedure, shortened: as §1
[12] = test system: Escherichia coli; assay: Reduction in AtoC protein level in Escherichia coli K-12 BW25113 harboring pUC-Az plasmid at 5 mM by immunoblot method
[13] = test system: Nucleic Acid; assay: Effect on atoDAEB promoter activity in Escherichia coli K-12 BW25113 at 1 to 2.5 mM by beta-galactosidase reporter assay; type: nucleic-acid assay
Procedure, shortened: (§5)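 BW25113 carrying pCPG4 (atoS-lacZ) or pCPG5 (atoA-lacZ), in supplemented M9 at 37 °C. Overnight cultures were diluted 1:15 into medium with compound at 1.0 or 2.5 mM and grown to OD600 0.4–0.7. Cells were harvested, washed twice in M9 and assayed for β-galactosidase. The pMLB1034 strain served as negative control.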

[14] = Induction of purified His6-tagged cytosolic AtoS kinase activity preincubated at 1 mM for 15 mins before […] addition after 30 mins by autoradiography; procedure, shortened: as §3
[15] = test system: Escherichia coli; assay: Reduction in AtoS protein level in Escherichia coli K-12 BW25113 at 1 to 5 mM by immunoblot method; type: functional, organism-based
Procedure, shortened: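 BW25113/pUC-Az grown in supplemented M9 with various compound concentrations. Half of each dose was added at OD600 0.2 and half at 0.4, and growth continued to OD600 0.9. Total extracts (15 µL) were run on 10% SDS–PAGE and immunostained with anti-AtoC (1:500) or anti-AtoS (1:1000). BW28878 was the negative control.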

[16] = test system: Escherichia coli; assay: Increase in DnaK protein level in Escherichia coli K-12 BW25113 by Western blot method; type: functional, organism-based
[17] = test system: Nucleic Acid; assay: Effect on atoS promoter activity in Escherichia coli K-12 BW25113 at 1 to 2.5 mM by beta-galactosidase reporter assay; type: nucleic-acid assay; procedure, shortened: as §5
[18] = test system: Escherichia coli; assay: Effect on HSP60 protein level in Escherichia coli K-12 BW25113 harboring plasmid containing atoC-lacZ at 0.25 to 5 mM by Western blot method; type: functional, organism-based
[19] = test system: Nucleic Acid; assay: Activation of atoDAEB promoter activity in Escherichia coli K-12 BW25113 harboring plasmid containing atoA-lacz at 0.1 to 2.5 mM by beta-galactosidase reporter assay in presence of 2.5 mM acetoacetate; type: nucleic-acid assay
Procedure, shortened: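 BW25113/pCPG5 (atoA-lacZ) grown in modified M9 mineral medium with no acetoacetate or with 2.5 or 10 mM acetoacetate. Compound was added at 0.1, 0.5, 1.0 or 2.5 mM after 1:15 dilution of overnight cultures. Cells were grown to OD600 0.4–0.7, washed twice in M9 and assayed for β-galactosidase.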

[20] = test system: Escherichia coli; assay: Repression of atoC transcription in Escherichia coli K-12 BW25113 at 1 mM by beta-galactosidase reporter assay; type: functional, organism-based; procedure, shortened: as §1

## Cc1c(C)c2c(c(C)c1Br)NCCO2
[1]
  Activity: inactive
[2]
  Activity: Active
[3]
  Activity: inactive
[4]
  Activity: inactive

## Cc1cc(C)c2c(c1C)OCCN2
[5]
  Activity: Active
[6]
  Activity: Dose-dependent effect
[7]
  Activity: Active
[8]
  Activity: Active
[9]
  Activity: inactive
[10]
  Activity: Active
[11]
  Activity: Dose-dependent effect
[12]
  Activity: Active
[13]
  Activity: inactive
[1]
  Activity: Active
[14]
  Activity: Active
[15]
  Activity: Active
[16]
  Activity: Dose-dependent effect
[2]
  Activity: Active
[17]
  Activity: inactive
[18]
  Activity: inactive
[19]
  Activity: Active
[4]
  Activity: Active

## COc1ccc(C2CNc3c(C)cc(C)c(C)c3O2)cc1 (stereo unspecified)
[1]
  Activity: Active
[3]
  Activity: Active
[4]
  Activity: inactive

## Cc1c(C)c2c(c(C)c1Cl)NCC(c1ccccc1)O2 (stereo unspecified)
[1]
  Activity: Active
[3]
  Activity: Active
[4]
  Activity: inactive

## COc1ccc(C2COc3c(C)c(C)cc(C)c3N2)cc1 (stereo unspecified)
[3]
  Activity: Active
[20]
  Activity: Active
[4]
  Activity: inactive

## Cc1c(C)c2c(c(C)c1Cl)NCCO2
[2]
  Activity: Active
[20]
  Activity: Active
[4]
  Activity: inactive

## COc1ccc(-c2c(C)c(C)c3c(c2C)NCCO3)cc1
[1]
  Activity: Active
[3]
  Activity: inactive
